Experimental data taken from ChEMBL document CHEMBL4765248, “Design, synthesis, biological evaluation and molecular docking study of novel thieno[3,2-d]pyrimidine derivatives as potent FAK inhibitors” (Eur J Med Chem, 2020).

How the values were obtained:
[1] = tested on: MDA-MB-231; experiment: Antiproliferative activity against human MDA-MB-231 cells assessed as cell viability at 0.1 uM measured after 48 hrs by MTT assay (reference value: 100%); type: functional; conditions: read-out: Activity
[2] = tested on: MDA-MB-231; experiment: Antiproliferative activity against human MDA-MB-231 cells assessed as cell viability at 0.5 uM measured after 72 hrs by MTT assay (reference value: 100%); type: functional; conditions: read-out: Activity
[3] = Intrinsic clearance in rat liver microsomes at 1 uM measured after 60 mins in presence of NADPH by LC-MS/MS analysis; type: ADME, Microsome; conditions: read-out: CLH
Summary of the method: (§1)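 Rat liver microsomes (0.5 mg/mL) were incubated at 37 °C with 1 μM compound in 100 mM potassium phosphate, pH 7.4, with 10 mM MgCl2. Reaction was started with prewarmed NADPH cofactor and sampled at 0, 5, 10, 20, 30 and 60 min. Protein was precipitated with cold acetonitrile and supernatants analysed by LC-MS/MS to give half-life, 1 h remaining and intrinsic clearance.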

[4] = tested on: MDA-MB-231; experiment: Antiproliferative activity against human MDA-MB-231 cells assessed as cell viability at 0.5 uM measured after 48 hrs by MTT assay (reference value: 100%); type: functional; conditions: read-out: Activity
[5] = molecular target: Protein kinase C theta type (Homo sapiens) (UniProt Q04759); experiment: Inhibition of His-tagged full length human PKC theta expressed in baculovirus expression system at 1 uM by Selectscreen kinase assay
Summary of the method: (§2)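 Single-point screen at 1 μM final against a panel of 25 kinases using a commercial profiling service; mean of three independent experiments each run in triplicate.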

[6] = tested on: Hepatocyte growth factor receptor (Homo sapiens), P08581 [Y1235D]; experiment: Inhibition of GST-tagged partial length human MET (956-1390 residues) Y1235D mutant expressed in insect expression system at 1 uM by Selectscreen kinase assay; summary of the method: as §2
[7] = Metabolic stability in rat liver microsomes assessed as parent compound remaining at 1 uM measured after 60 mins in absence of NADPH by LC-MS/MS analysis; type: ADME, Microsome; conditions: read-out: Stabilty
Summary of the method: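 Rat liver microsomes (0.5 mg/mL) were incubated at 37 °C with 1 μM compound in pH 7.4 potassium phosphate/MgCl2 buffer for 1 h, with buffer in place of the NADPH regeneration system. After acetonitrile precipitation, percent parent remaining was measured by LC-MS/MS.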

[8] = species: Homo sapiens; experiment: Inhibition of His-tagged human PKA catalytic domain expressed in Escherichia coli expression system at 1 uM by Selectscreen kinase assay; summary of the method: as §2
[9] = tested on: HK-2; experiment: Cytotoxicity against human HK2 cells assessed as inhibition of cell proliferation measured after 72 hrs by MTT assay; type: cell-based; conditions: HK-2, 72 h
Summary of the method: (§3)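 Cells were seeded at 4000–5000/well and held 24 h at 37 °C in 5% CO2. Compounds were added at the indicated final concentrations and incubated 72 h. MTT was added (5 mg/mL in PBS, stated as final) for 4 h at 37 °C. Formazan was dissolved in DMSO and absorbance read at 490 nm. The 50% growth-inhibitory concentration is the mean of three independent experiments ± SE.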

[10] = Half life in rat liver microsomes at 1 uM measured up to 60 mins in presence of NADPH by LC-MS/MS analysis; type: ADME, Microsome
Summary of the method: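 Rat liver microsomes (0.5 mg/mL) were incubated with 1 μM test compound at 37 °C in potassium phosphate buffer (pH 7.4, 100 mM, 10 mM MgCl2). The reaction was started with prewarmed NADPH cofactor (1 mmol). It was sampled at 0, 5, 10, 20, 30 and 60 min and quenched with cold acetonitrile. Protein was removed by centrifugation and the supernatant analysed by LC-MS/MS.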

[11] = molecular target: Serine/threonine-protein kinase mTOR (Homo sapiens) (UniProt P42345); experiment: Inhibition of GST-tagged partial length human mTOR catalytic domain (1360-2549 residues) expressed in baculovirus expression system at 1 uM by Selectscreen kinase assay; summary of the method: as §2
[12] = tested on: MDA-MB-231; experiment: Induction of apoptosis in human MDA-MB-231 cells assessed as viable cells at 0.1 uM incubated for 48 hrs by Annexin V-FITC/PI staining based flow cytometric analysis (reference value: 95.84%); type: functional; conditions: read-out: Activity
[13] = tested on: A549; experiment: Antiproliferative activity against human A549 cells assessed as reduction in cell viability at 0.1 to 2.5 uM by MTT assay; type: functional, cell-based; conditions: dose 0.1-2.5 µM, time 24-72 hrs, TDE = time-dependent effect
[14] = Metabolic stability in rat liver microsomes assessed as parent compound remaining at 1 uM measured after 60 mins in presence of NADPH by LC-MS/MS analysis; type: ADME, Microsome; conditions: read-out: Stabilty; summary of the method: as §1
[15] = molecular target: Interleukin-1 receptor-associated kinase 4 (Homo sapiens) (UniProt Q9NWZ3); experiment: Inhibition of His-tagged full length human IRAK4 expressed in baculovirus expression system at 1 uM by Selectscreen kinase assay; summary of the method: as §2
[16] = tested on: A549; experiment: Antiproliferative activity against human A549 cells assessed as cell viability at 0.1 uM measured after 24 hrs by MTT assay (reference value: 100%); type: functional; conditions: read-out: Activity
[17] = molecular target: Serine/threonine-protein kinase PAK 1 (Homo sapiens) (UniProt Q13153); experiment: Inhibition of GST-tagged full length human PAK1 expressed in baculovirus expression system at 1 uM by Selectscreen kinase assay; summary of the method: as §2
[18] = molecular target: Mitogen-activated protein kinase 1 (Homo sapiens) (UniProt P28482); experiment: Inhibition of GST-tagged full length human ERK2 expressed in Escherichia coli at 1 uM by Selectscreen kinase assay; summary of the method: as §2
[19] = tested on: MDA-MB-231; experiment: Antiproliferative activity against human MDA-MB-231 cells assessed as cell viability at 0.1 uM measured after 24 hrs by MTT assay (reference value: 100%); type: functional; conditions: read-out: Activity
[20] = molecular target: ALK tyrosine kinase receptor (Homo sapiens) (UniProt Q9UM73); experiment: Inhibition of GST-tagged human ALK expressed in baculovirus expression system at 1 uM by Selectscreen kinase assay; summary of the method: as §2
[21] = tested on: A549; experiment: Antiproliferative activity against human A549 cells assessed as inhibition of cell growth measured after 72 hrs by MTT assay; type: functional, cell-based; conditions: A549, 72 h; summary of the method: as §3
[22] = tested on: MDA-MB-231; experiment: Induction of apoptosis in human MDA-MB-231 cells assessed as viable cells at 0.2 uM incubated for 48 hrs by Annexin V-FITC/PI staining based flow cytometric analysis (reference value: 95.84%); type: functional; conditions: read-out: Activity
[23] = tested on: MDA-MB-231; experiment: Antiproliferative activity against human MDA-MB-231 cells assessed as inhibition of cell growth measured after 72 hrs by MTT assay; type: functional, cell-based; conditions: MDA-MB-231, 72 h; summary of the method: as §3
[24] = molecular target: Fibroblast growth factor receptor 4 (Homo sapiens) (UniProt P22455); experiment: Inhibition of His-tagged human FGFR4 cytoplasmic domain expressed in baculovirus expression system at 1 uM by Selectscreen kinase assay; summary of the method: as §2
[25] = tested on: MDA-MB-231; experiment: Induction of cell cycle arrest in human MDA-MB-231 cells assessed as accumulation of cells at G2/M phase at 0.2 uM measured after 48 hrs by PI staining based flow cytometry method (reference value: 17.40%); type: functional
[26] = tested on: MDA-MB-231; experiment: Induction of apoptosis in human MDA-MB-231 cells assessed as late apoptotic cells at 0.2 uM incubated for 48 hrs by Annexin V-FITC/PI staining based flow cytometric analysis (reference value: 1.49%); type: functional
[27] = molecular target: Inhibitor of nuclear factor kappa-B kinase subunit epsilon (Homo sapiens) (UniProt Q14164); experiment: Inhibition of GST-tagged full length human IKK epsilon expressed in baculovirus expression system at 1 uM by Selectscreen kinase assay; summary of the method: as §2
Sequence of Inhibitor of nuclear factor kappa-B kinase subunit epsilon (Homo sapiens) (Q14164 whole entry): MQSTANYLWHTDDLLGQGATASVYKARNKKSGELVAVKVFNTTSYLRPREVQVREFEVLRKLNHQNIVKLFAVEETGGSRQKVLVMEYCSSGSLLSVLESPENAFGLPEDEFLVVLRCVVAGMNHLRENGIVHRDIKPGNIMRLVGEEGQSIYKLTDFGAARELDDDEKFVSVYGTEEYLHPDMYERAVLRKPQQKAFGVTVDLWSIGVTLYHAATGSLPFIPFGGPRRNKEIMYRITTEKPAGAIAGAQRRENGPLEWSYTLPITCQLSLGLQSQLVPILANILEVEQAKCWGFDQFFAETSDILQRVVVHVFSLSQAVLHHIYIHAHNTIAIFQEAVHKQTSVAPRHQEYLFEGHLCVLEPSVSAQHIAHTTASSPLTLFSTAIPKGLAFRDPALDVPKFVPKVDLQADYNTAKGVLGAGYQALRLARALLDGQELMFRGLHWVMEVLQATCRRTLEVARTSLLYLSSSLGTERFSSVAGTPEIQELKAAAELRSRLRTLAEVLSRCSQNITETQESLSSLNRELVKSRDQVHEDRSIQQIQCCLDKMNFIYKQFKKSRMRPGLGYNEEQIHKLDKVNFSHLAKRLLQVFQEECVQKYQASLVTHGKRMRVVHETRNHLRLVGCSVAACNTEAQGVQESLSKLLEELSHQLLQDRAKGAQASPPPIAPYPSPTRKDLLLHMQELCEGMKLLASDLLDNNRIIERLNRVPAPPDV

Sequence of Hepatocyte growth factor receptor (Homo sapiens), P08581 [Y1235D] (P08581 whole entry Y1235D, the tested form may be a part): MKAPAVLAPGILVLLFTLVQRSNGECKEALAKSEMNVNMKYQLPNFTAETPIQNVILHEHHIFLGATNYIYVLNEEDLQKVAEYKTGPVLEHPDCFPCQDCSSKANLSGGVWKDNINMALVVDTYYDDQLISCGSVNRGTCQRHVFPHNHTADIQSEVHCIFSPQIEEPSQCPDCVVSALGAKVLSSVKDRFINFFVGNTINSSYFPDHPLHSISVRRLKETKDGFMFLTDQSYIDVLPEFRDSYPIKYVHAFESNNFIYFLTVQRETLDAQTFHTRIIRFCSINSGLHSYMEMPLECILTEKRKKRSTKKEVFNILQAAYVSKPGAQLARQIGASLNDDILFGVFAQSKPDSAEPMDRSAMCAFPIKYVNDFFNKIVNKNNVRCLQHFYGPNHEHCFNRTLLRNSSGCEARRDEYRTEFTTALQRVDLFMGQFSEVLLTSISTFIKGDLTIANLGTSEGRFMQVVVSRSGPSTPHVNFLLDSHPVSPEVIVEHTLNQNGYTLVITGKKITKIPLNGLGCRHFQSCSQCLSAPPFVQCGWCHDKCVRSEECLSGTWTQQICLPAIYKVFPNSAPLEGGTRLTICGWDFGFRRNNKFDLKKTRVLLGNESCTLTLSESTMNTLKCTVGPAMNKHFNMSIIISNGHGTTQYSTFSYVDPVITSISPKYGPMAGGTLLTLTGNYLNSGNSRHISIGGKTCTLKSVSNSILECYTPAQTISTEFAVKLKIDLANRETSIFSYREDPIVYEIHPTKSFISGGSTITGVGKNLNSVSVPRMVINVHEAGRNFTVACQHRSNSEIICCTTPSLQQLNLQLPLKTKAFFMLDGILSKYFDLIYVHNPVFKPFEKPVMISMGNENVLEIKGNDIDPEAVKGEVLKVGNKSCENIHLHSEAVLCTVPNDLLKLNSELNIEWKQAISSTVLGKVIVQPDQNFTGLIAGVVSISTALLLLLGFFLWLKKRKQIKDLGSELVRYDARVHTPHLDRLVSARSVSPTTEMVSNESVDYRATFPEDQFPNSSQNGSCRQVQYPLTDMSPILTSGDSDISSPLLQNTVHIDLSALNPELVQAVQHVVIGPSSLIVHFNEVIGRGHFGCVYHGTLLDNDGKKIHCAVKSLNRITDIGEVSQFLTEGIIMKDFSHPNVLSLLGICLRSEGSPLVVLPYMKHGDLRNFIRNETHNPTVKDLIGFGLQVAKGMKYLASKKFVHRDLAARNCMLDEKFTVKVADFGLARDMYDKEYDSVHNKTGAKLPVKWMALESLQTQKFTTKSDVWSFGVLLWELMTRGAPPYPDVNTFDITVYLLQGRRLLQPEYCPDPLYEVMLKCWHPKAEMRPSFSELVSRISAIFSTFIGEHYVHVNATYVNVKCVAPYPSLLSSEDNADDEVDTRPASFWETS
Sequence of Interleukin-1 receptor-associated kinase 4 (Homo sapiens) (Q9NWZ3 whole entry): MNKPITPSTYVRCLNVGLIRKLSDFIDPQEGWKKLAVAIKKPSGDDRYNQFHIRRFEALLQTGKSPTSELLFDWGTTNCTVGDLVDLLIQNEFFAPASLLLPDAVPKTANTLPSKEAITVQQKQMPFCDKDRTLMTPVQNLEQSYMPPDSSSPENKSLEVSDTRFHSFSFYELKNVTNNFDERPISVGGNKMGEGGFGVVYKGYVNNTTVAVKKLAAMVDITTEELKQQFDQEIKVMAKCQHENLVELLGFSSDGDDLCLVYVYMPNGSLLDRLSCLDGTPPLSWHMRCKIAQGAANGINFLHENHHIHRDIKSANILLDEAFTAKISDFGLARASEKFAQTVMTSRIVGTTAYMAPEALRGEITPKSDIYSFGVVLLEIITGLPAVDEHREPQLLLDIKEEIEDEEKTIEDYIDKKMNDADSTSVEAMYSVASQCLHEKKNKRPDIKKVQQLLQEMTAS
Sequence of Serine/threonine-protein kinase PAK 1 (Homo sapiens) (Q13153 whole entry): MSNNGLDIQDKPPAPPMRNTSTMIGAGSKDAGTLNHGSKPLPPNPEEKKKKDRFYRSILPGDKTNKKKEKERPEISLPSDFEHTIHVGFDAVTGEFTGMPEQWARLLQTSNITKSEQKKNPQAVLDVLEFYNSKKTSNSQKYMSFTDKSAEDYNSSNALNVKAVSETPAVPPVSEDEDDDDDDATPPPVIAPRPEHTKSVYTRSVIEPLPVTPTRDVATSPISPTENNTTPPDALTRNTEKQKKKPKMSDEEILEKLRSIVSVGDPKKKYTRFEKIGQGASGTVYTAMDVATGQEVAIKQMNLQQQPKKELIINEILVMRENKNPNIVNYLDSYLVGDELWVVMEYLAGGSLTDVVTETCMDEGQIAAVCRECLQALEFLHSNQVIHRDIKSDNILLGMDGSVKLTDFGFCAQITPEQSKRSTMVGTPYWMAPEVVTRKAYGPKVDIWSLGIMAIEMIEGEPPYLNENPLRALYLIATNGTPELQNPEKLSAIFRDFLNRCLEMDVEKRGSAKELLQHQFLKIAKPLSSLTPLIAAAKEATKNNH
Sequence of ALK tyrosine kinase receptor (Homo sapiens) (Q9UM73 19-1620 limits assumed): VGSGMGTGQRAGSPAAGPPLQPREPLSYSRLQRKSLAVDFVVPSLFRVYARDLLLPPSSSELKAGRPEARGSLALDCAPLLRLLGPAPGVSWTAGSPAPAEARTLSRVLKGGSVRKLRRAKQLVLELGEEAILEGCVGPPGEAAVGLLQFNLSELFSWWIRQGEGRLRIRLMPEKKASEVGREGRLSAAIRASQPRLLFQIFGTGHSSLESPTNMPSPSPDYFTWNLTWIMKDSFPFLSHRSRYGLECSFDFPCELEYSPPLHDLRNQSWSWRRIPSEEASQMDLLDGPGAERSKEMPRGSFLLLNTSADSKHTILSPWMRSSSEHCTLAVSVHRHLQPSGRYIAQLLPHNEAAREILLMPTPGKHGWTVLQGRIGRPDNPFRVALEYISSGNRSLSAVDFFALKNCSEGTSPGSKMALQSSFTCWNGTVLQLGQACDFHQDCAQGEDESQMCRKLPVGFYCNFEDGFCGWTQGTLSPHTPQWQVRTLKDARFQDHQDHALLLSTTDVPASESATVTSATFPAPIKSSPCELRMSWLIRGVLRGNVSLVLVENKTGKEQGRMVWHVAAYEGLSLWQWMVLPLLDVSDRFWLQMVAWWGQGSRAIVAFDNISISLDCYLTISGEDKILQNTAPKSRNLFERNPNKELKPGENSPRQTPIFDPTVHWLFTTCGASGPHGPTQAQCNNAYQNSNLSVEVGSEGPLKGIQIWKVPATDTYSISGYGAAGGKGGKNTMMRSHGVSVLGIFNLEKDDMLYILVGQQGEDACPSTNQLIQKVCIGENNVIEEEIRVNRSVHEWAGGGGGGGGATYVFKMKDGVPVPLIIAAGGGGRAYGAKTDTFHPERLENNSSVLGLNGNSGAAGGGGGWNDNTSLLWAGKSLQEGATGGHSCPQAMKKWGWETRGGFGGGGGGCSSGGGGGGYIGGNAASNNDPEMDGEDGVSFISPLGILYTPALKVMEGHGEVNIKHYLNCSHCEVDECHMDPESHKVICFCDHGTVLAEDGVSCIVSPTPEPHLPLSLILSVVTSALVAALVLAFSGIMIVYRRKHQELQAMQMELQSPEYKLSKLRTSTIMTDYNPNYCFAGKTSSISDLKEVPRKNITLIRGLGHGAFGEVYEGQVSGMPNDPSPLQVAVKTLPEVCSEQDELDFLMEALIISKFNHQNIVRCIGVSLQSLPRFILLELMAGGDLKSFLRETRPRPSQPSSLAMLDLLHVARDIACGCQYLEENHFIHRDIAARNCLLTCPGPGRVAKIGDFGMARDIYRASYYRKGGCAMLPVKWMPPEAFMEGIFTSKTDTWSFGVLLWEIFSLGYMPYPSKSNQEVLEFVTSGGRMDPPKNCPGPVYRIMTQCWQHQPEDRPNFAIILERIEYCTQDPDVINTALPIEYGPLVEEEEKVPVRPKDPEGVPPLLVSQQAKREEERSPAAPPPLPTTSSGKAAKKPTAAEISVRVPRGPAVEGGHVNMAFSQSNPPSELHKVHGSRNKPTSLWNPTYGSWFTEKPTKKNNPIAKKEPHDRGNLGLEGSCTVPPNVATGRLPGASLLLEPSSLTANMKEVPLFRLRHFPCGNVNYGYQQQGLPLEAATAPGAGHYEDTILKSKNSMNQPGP
Sequence of Mitogen-activated protein kinase 1 (Homo sapiens) (P28482 whole entry): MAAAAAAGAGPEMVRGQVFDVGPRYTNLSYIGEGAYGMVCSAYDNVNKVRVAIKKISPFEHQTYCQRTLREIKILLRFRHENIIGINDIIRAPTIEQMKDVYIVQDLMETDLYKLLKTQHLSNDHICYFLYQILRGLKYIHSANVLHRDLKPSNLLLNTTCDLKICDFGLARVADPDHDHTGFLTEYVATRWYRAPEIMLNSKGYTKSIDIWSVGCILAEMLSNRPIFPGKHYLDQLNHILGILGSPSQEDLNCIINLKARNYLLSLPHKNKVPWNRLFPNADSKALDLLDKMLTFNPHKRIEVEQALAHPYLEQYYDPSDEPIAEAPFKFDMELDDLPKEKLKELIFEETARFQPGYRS

Compound `COc1ccccc1-c1csc2cnc(Nc3ccc(C(=O)NC4CCNCC4)c(F)c3)nc12` has a viability at 0.1 µM [1] of 74.1%, a viability at 0.5 µM [2] of 31% and a microsomal CLint at 1 µM [3] of 10.4 µL/min/mg. The viability at 0.5 µM [4] was 40.7%, the inhibition [5] was 48% and the inhibition [6] was 72%. It also gave a remaining at 1 h, 1 µM [7] of 92.1%, an inhibition [8] of 63% and an IC50 [9] of 3320 nM. The half-life at 1 µM [10] was 2.23 h, the inhibition [11] was 2% and the viability at 0.1 µM [12] was 85.5%. The Activity [13] was “Tde”, the remaining at 1 h, 1 µM [14] was 72.4% and the inhibition [15] was 72%. The viability at 0.1 µM [16] was 96.4%, the inhibition [17] was 67% and the inhibition [18] was 1%. For the same compound, the viability at 0.1 µM [19] was 97.6%, the inhibition [20] was 95% and the IC50 [21] was 270 nM. It also gave a viability at 0.2 µM [22] of 75%, an IC50 [23] of 190 nM and an inhibition [24] of 66%. The Activity [25] was 9.49%, the Activity [26] was 13.55% and the inhibition [27] was 66%.
